# Experimental data gathered from unrelated publications.
# Compare with care: the assays were run in different laboratories.
Structure (SMILES),cell line,test,conditions,endpoint,result
O=C(O[C@@H]1COC(=O)c2cc(O)c(O)c(O)c2-c2c(cc(O)c(O)c2O)C(=O)O[C@H]1[C@@H]1OC(=O)c2cc(O)c(O)c(O)c2-c2c(O)c(O)c(O)c3c2C(=O)O[C@H]1[C@@H]3O)c1cc(O)c(O)c(O)c1,SIM-A9,"NO release, inhibitor, Griess","10.7 µM, LPS-stimulated",inhibition,52%
COCCC(=O)Nc1ccccc1/N=c1\cc(-c2ccc3nc(N)oc3c2)oc2ccccc12,MOLM-13,"cell growth or viability, CCK-8",1 µM,inhibition,2.66%
CCCCCCCCCCCCCCCCCCOc1ccc(CC(=O)OCC[N+](CC)(CC)CC)cc1,NCI-H23,"cell growth or viability, SRB",10 µM,inhibition,39.5%
COC(=O)[C@H]1[C@@H](O)[C@@]2(O)c3c(OC)cc(O[C@@H]4O[C@@H]([C@H](O)CO)CO[C@H]4OC)cc3O[C@@]2(c2ccc(OC)cc2)[C@@H]1c1ccccc1,C6661,"cell growth or viability, MTS",24 h,IC50,68 nM
COc1cccc2c1C(=O)c1c(O)c3c(c(O)c1C2=O)C[C@@](O)(C(=O)CO)C[C@@H]3O[C@H]1C[C@H](N)[C@H](O)[C@H](C)O1,CHP-212,"cell growth or viability, SRB",41.15 nM,viability,50.8%
CCCCCCCCCCCCCCCCCCOc1cccc(CC(=O)OCC[N+]2(C)CCCCC2)c1,NCI-H23,"cell growth or viability, SRB",10 µM,inhibition,16.1%
[NH2][Pt]([NH2])([Cl])[Cl],SW1573,"cell growth or viability, SRB",,GI50,2700 nM
NCCC(=O)Nc1ccccc1/N=c1\cc(-c2ccc3c(c2)OCO3)oc2ccccc12,MOLM-13,"cell growth or viability, CCK-8",1 µM,inhibition,2.07%
CC(=O)O[C@H]1C(=O)[C@@]2(C)[C@H]([C@H](OC(=O)c3ccccc3)[C@]3(O)C[C@H](OC(=O)[C@H](O)[C@@H](NC(=O)c4ccccc4)c4ccccc4)C(C)=C1C3(C)C)[C@]1(OC(C)=O)CO[C@@H]1C[C@@H]2O,CHP-212,"cell growth or viability, SRB",10 µM,viability,5.97%
COc1ccc2/c(=N/c3ccccc3NC(=O)[C@H](C)N)cc(-c3ccc4c(c3)OCCO4)oc2c1,MOLM-13,"cell growth or viability, CCK-8",1 µM,inhibition,6.88%
CCCCCCCCCCCCCCCCCCOc1cccc(CC(=O)OCC[N+]2(C)CCCC2)c1,NCI-H23,"cell growth or viability, SRB",10 µM,inhibition,24.6%
C(=N\Nc1cc(N/N=C/c2cccc3cccnc23)ncn1)/c1cccc2cccnc12,Bel-7402,"cell growth or viability, MTT",48 h,IC50,17600 nM
NC(=O)C1CCCN1C(=O)Nc1ccccc1/N=c1\cc(-c2ccc3c(c2)OCCO3)oc2cc(F)ccc12 (stereo not drawn),MOLM-13,"cell growth or viability, CCK-8",1 µM,inhibition,4.05%
CCCCCCCCCCCCCCCCCCOc1ccc(CC(=O)OCC[N+]2(C)CCCCC2)cc1,NCI-H23,"cell growth or viability, SRB",10 µM,inhibition,13.3%
COc1ncnc(C2CC2)c1-c1ncc2cnn(Cc3ccc(-c4nc(C(F)(F)F)cn4C(C)C)cc3)c2n1,CHP-212,"cell growth or viability, SRB",6.25 µM,viability,87.2%
Nc1nc2ccc(-c3c/c(=N\c4ccccc4NC(=O)CCN4CCOCC4)c4ccccc4o3)cc2o1,MOLM-13,"cell growth or viability, CCK-8",1 µM,inhibition,0.92%
CCCCCCCCCCCCCCCCCCOc1cccc(CC(=O)OCCC[N+](C)(C)C)c1,NCI-H23,"cell growth or viability, SRB",10 µM,inhibition,24.1%
CNCc1ccc(-c2cc(-c3nc(-c4ccc(S(=O)(=O)C(C)C)cc4)cnc3N)on2)cc1,CT26,"cell growth or viability, ATP luminescence",48 h,IC50,1980 nM
COc1ccc2oc(-c3ccc4nc(N)oc4c3)c/c(=N\c3ccccc3NC(=O)CCN)c2c1,MOLM-13,"cell growth or viability, CCK-8",1 µM,inhibition,61.4%
O=C(N[C@@H](CSCc1ccccc1)C(=O)NO)c1ccccc1,NCI-H1573,"cell growth or viability, MTT",48 h,IC50,11300 nM
CC(C)C[C@H](NC(=O)[C@H](Cc1ccccc1)NC(=O)c1cnccn1)B(O)O,CHP-212,"cell growth or viability, SRB",0.3704 µM,viability,88%
